Source: PubChem
DYRK1A inh = rat Dyrk1A kinase inhibitors, primary screen, biochemical, single point, plate reader. hit rate 0.43% among 310,000. inhibition, % at 12.5 µM. ADP-Glo luminescence, NFATc1 peptide; in the data active = inhibition above about 50%;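 note: plate controls were vehicle with enzyme for no effect and no enzyme for full effect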
GSK3 alpha inh = blockers of GSK3A enzyme activity – biochemical, luminescence, cell-free homogeneous, HTS, primary screen | Glycogen synthase kinase-3 alpha (Homo sapiens), P49840 | hit rate 0.1% among 320,000 | GSK-3 alpha kinase, ADP-Glo luminescence, 60 min | inhibition, % at 10 µM;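 active = more than half of replicates show inhibition above 20%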;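 note: GST-tagged GSK-3 alpha with peptide substrate and 25 µM ATP; 0% = DMSO neutral wells and 100% = GW8510 positive control wells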
STK33 kinase inh = inhibitors of purified STK33 kinase, primary screen, biochemical, ADP-Glo luminescence, homogeneous, cell-free | inhibition, % at 10 µM | Serine/threonine-protein kinase 33 (Homo sapiens), Q9BYT3 | hit rate 0.073% among 320,000 | MBP phosphorylation;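 active = inhibition at or above 25%, using the most active replicate where run in duplicate; inactive = inhibition below 25%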
CDK5 inh = inhibitors of human CDK5/p35 kinase, primary screen, biochemical, single concentration. Cyclin-dependent kinase 5 (Homo sapiens) + Cyclin-dependent kinase 5 activator 1 (Homo …. Recombinant CDK5/p35, ADP-Glo luminescence, 60 min. inhibition, % at 10 µM. hit rate 0.01% among 330,000. AID 488839, 2010;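 active = highest replicate inhibition of at least 50% and at least 75% of replicates reaching 50%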;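 note: plate controls were DMSO neutral control for no effect and GW8510 at 10 µM for full effect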
GSK3B inh = human GSK3beta kinase inhibitors, primary screen, biochemical, cell-free homogeneous, HTS | activity score (negative = inhibition), % at 10 µM | AID 2097, 2009 | GST-GSK3beta kinase, ADP-Glo luminescence, 60 min; stronger effect = lower value | hit rate 0.038% among 300,000 | Glycogen synthase kinase-3 beta (Homo sapiens), P49841;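 active = more than half of replicate wells score below -50%, meaning over 50% inhibition versus plate controls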;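 note: 0% = median DMSO wells and -100% = median GW8510 positive control wells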
Target sequence (P49841 whole entry, looked up): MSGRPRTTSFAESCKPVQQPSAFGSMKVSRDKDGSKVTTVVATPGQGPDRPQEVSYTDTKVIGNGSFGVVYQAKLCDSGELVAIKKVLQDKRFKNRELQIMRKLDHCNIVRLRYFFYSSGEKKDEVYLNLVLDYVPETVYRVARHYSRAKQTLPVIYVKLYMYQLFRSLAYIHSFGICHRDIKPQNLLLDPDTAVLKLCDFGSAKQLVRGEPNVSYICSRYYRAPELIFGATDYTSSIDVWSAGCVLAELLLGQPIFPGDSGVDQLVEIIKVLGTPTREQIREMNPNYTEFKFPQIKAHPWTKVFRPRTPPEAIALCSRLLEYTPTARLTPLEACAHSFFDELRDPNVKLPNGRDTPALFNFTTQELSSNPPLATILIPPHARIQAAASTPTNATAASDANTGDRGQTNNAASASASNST
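Test system – GST-tagged human GSK3beta kinase, cell-free · Incubation – 60 min enzyme reaction, room temperature · Signal – ADP-Glo luminescence · Also added – peptide substrate and ATP at 25 µM · Controls – DMSO neutral wells and GW8510 at 20 µM as positive · Buffer or medium – Tris/MgCl2 kinase buffer · Measure – Luminescence-derived activity versus plate DMSO and GW8510 wells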
* marks the source's active call; other numbers are inactive results; x = not tested or not shown. Shown is part of a subset that was picked to be rich in hits.

SMILES | DYRK1A inh | GSK3 alpha inh | STK33 kinase inh | CDK5 inh | GSK3B inh
COc1ccc(-c2cc(=O)[nH]c(=O)[nH]2)cc1 | 29 | 7 | 1 | -1 | 1
COc1ccc(-c2csc(NC(=O)c3ccccc3NS(=O)(=O)c3ccc(F)c(F)c3)n2)cc1 | 57* | -5 | -1 | -6 | 4
O=C(CCc1ccccc1)NC(=S)Nc1ccccc1[N+](=O)[O-] | 2 | 0 | -1 | -2 | 3
CC(=O)Oc1cc(O)c2c(=O)c(OC(C)=O)c(-c3ccc(OC(C)=O)c(OC(C)=O)c3)oc2c1 | 86* | 29 | 11 | 15 | -22
c1coc(C2Nc3ccccc3-c3nc4ccccc4n32)c1 (stereo not drawn) | 6 | 5 | 36* | 3 | 0
COC(=O)c1cc(NC(=O)C2COc3ccccc3O2)cc(C(=O)OC)c1 (stereo not drawn) | 4 | -2 | 29* | 0 | 3
Nc1nonc1-n1nnc(C(=O)N/N=C/c2cccc(O)c2)c1CN1CCCC1 | 18 | x | 1 | 1 | -25
O=c1[nH][nH]c2c(N=Cc3ccccc3O)ccc(F)c12 | 58* | x | x | -2 | x
O=C(NC(=S)Nc1ccccc1N1CCCC1)c1cccc(F)c1 | 28 | 6 | -2 | 1 | 1
CS(=O)(=O)N1CCN(c2ccccc2NC(=O)c2ccc(Br)o2)CC1 | 43 | 53* | 23 | 1 | 2
COCCNc1nc(N)c([N+](=O)[O-])c(NCC2CCCO2)n1 (stereo not drawn) | 34 | 68* | 0 | 1 | -53*
COc1ccc(-c2onc3ccc(Br)cc23)cc1 | 2 | -2 | 1 | -1 | 2
CCOC(=O)c1cnc2oc3ccccc3n2c1=O | 0 | 9 | 9 | -2 | -2
CC(=O)c1sc(NC(=O)c2ccco2)nc1-c1ccccc1 | 4 | -1 | -1 | -1 | 2
CC1=C(C(=O)OC(C)C)C(c2cccs2)n2ncnc2N1 (stereo not drawn) | 3 | 23 | 1 | -1 | 2
COc1ccc(/C=N/NC(=O)c2cc3cc(OC)c(OC)cc3[nH]2)cc1 | 3 | 3 | 2 | 0 | -1
O=C1NCCCc2c1oc1cc(Br)c(O)c(Br)c21 | 66* | 36 | 12 | 4 | 0
CC1CCCCN1CCNC(=O)c1cc2c(=O)n(C)c3ccccc3c2n1C (stereo not drawn) | 50* | 0 | 4 | 1 | 0
Cc1ccc(/C=N/Nc2ncnc3nc[nH]c23)cc1 | 42 | 41 | 5 | 20 | -36
CCCN1C=CC(=C2C(=O)c3ccccc3C2=O)C=C1 | 37 | 10 | 31* | 8 | 0
CN(C)c1nc2sc3c(c2c(=O)n1C)CC(C)(C)OC3 | 1 | 2 | 38* | 2 | 6
COc1ccc2nc(NC(=O)CSc3nccc(C)n3)sc2c1 | 43 | 15 | 3 | 1 | -15
CCOC(=O)C1OC1(c1ccccc1)c1ccccc1 (stereo not drawn) | x | x | x | 2 | x
COc1cccc(-n2sc3c(c2=S)-c2cc(OC)ccc2NC3(C)C)c1 | -3 | 0 | -2 | 0 | 0
CC(C)(C)OC(=O)N1CCC(NC(=O)c2[nH]cnc2C(=O)Nc2ccon2)CC1 | -7 | 72* | -1 | 0 | x
CCOc1ccsc1C(=O)OC | 4 | -1 | -1 | 1 | 0
Cc1cc(C=C2C(=O)c3ccccc3C2=O)c(C)n1-c1ccc(C(=O)O)cc1 | -4 | 2 | 32* | 4 | 0
COc1ccc(Nc2nc(N)c(C(=O)c3ccc(F)cc3)s2)cc1 | -3 | 62* | 3 | 6 | -45
CCCN(CCC)Cc1c(C(=O)N/N=C/c2ccoc2)nnn1-c1nonc1N | -1 | 72* | 1 | 1 | -58*
COc1ccc(-c2nc3ccccc3s2)cc1O | -4 | 4 | 3 | 3 | -2
